From ChEMBL document CHEMBL1240314, “Small-molecule inhibitor of p53 binding to mitochondria protects mice from gamma radiation” (2006)
Active and inactive are the calls of the source. The rule behind the calls is not given here.

Assays:
[1] = target: Cellular tumor antigen p53 (Homo sapiens) (UniProt P04637); assay: Inhibition of p53-mediated transactivation in human MCF7 cells in presence of 50 ug/ml of 5-fluorouracil after 24 hrs by beta-galactosidase reporter gene assay; format: cell-based
Summary of the method: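 MCF7 cells carrying a lacZ reporter under a p53-responsive promoter, treated with 5-FU 50 µg ml–1 across a range of test-agent concentrations. β-galactosidase measured colorimetrically in cell extracts after 24 h drug incubation. Means ± s.d., n = 3.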

NCI-H1299 [2] = assay: Antiapoptotic activity against staurosporine-induced cell death in human H1299 cells assessed as caspase 7 activity at 10 uM after 24 hrs; format: functional, cell-based
NCI-H1299 [3] = assay: Antiapoptotic activity against staurosporine-induced cell death in human H1299 cells assessed as caspase 3 activity at 10 uM after 24 hrs; format: functional, cell-based
HeLa [4] = assay: Antiapoptotic activity against staurosporine-induced cell death in human HeLa cells assessed as caspase 7 activity at 10 uM after 24 hrs; format: functional, cell-based
HeLa [5] = assay: Antiapoptotic activity against staurosporine-induced cell death in human HeLa cells assessed as caspase 3 activity at 10 uM after 24 hrs; format: functional, cell-based
[6] = target: Cellular tumor antigen p53 (Homo sapiens) (UniProt P04637); assay: Inhibition of p53-dependent transactivation of p21 in gamma-stimulated human ConA cells; format: cell-based
Summary of the method: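 ConA cells given 10 µM test agent and 10 Gy gamma irradiation. Protein extracts taken 6 h post-irradiation and p21 detected by immunoblotting.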

[7] = target: Cellular tumor antigen p53 (Homo sapiens) (UniProt P04637); assay: Inhibition of p53-mediated transactivation in human MCF7 cells in presence of 0.5 ug/ml of doxorubicin after 24 hrs by beta-galactosidase reporter gene assay; format: cell-based
Summary of the method: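 MCF7 cells with a p53-responsive lacZ reporter treated with Dox 0.5 mg ml–1 (so in the source) plus a range of compound concentrations; β-galactosidase measured colorimetrically in cell extracts after 24 h; means ± s.d., n = 3.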

Sequence of Cellular tumor antigen p53 (Homo sapiens) (P04637 whole entry, looked up): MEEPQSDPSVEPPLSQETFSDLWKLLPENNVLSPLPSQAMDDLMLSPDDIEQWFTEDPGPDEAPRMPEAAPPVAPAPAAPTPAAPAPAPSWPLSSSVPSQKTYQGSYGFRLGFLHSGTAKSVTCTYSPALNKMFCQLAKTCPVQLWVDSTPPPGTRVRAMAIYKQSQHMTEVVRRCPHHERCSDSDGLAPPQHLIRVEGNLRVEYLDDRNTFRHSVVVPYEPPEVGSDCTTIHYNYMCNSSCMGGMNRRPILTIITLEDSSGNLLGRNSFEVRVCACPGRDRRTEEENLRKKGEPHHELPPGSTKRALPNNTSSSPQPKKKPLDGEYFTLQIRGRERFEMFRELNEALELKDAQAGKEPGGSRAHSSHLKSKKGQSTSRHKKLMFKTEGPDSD

## O=c1[nH]cc(F)c(=O)[nH]1
[1]
  inhibition: inactive

## CN[C@@H]1C[C@H]2O[C@@](C)([C@@H]1OC)n1c3ccccc3c3c4c(c5c6ccccc6n2c5c31)C(=O)NC4
NCI-H1299 [2]
  Activity: inactive
NCI-H1299 [3]
  Activity: inactive
HeLa [4]
  Activity: inactive
HeLa [5]
  Activity: inactive

## Cc1ccc(C(=O)Cn2c3c(sc2=N)CCCC3)cc1
[6]
  inhibition: Active

## COc1cccc2c1C(=O)c1c(O)c3c(c(O)c1C2=O)C[C@@](O)(C(=O)CO)C[C@@H]3O[C@H]1C[C@H](N)[C@H](O)[C@H](C)O1
[7]
  inhibition: inactive
